ChEMBL document CHEMBL1153616, “Synthesis and antiviral activity of new pyrazole and thiazole derivatives” (Eur J Med Chem, 2009)

Tests used:
[1] = Cytotoxicity against HEL cells assessed as minimum cytotoxic concentration required to cause microscopically detectable alteration in normal cell morphology; type: cell-based; settings: human
Summary of the method: (§1)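 Run in parallel with antiviral assays on uninfected cell cultures; test compounds from 10 mg/ml DMSO stocks in serial dilution. Value is minimum cytotoxic concentration (MCC) producing microscopically detectable alteration of normal cell morphology.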

Human alphaherpesvirus 2 = assay: Antiviral activity against HSV2 G infected in human HEL cells assessed as inhibition of virus-induced cytopathicity after 3 days; type: functional, organism-based; settings: Human alphaherpesvirus 2, strain G, 72 h
Summary of the method: (§2)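 Confluent cell monolayers infected with 100 CCID50 virus; after 2 h adsorption at 37 °C, virus removed and serial compound dilutions added (DMSO stocks 10 mg/ml). Incubated 37 °C for 3 days until complete CPE in untreated virus control. EC50 = concentration protecting 50% of infected cells from viral cytopathogenicity; ">" marks highest concentration tested.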

Vaccinia virus = assay: Antiviral activity against Vaccinia virus infected in human HEL cells assessed as inhibition of virus-induced cytopathicity after 3 days; type: functional, organism-based; settings: Orthopoxvirus vaccinia, 72 h
[2] = test system: Vesicular stomatitis virus; assay: Antiviral activity against Vesicular stomatitis virus infected in human HEL cells assessed as inhibition of virus-induced cytopathicity after 3 days; type: functional, organism-based; settings: 72 h
Human alphaherpesvirus 1 [3] = assay: Antiviral activity against thymidine kinase-deficient ACV-resistant HSV1 KOS infected in human HEL cells assessed as inhibition of virus-induced cytopathicity after 3 days; type: functional, organism-based; settings: Human alphaherpesvirus 1, KOS, 72 h
[4] = Cytotoxicity against human HeLa cells assessed as minimum cytotoxic concentration required to cause microscopically detectable alteration in normal cell morphology; type: cell-based; summary of the method: as §1
[5] = test system: Vesicular stomatitis virus; assay: Antiviral activity against Vesicular stomatitis virus infected in human HeLa cells assessed as inhibition of virus-induced cytopathicity after 3 days; type: functional, organism-based; settings: 72 h
Human alphaherpesvirus 1 [6] = assay: Antiviral activity against HSV1 KOS infected in human HEL cells assessed as inhibition of virus-induced cytopathicity after 3 days; type: functional, organism-based; settings: Human alphaherpesvirus 1, KOS, 72 h
Coxsackievirus B4 [7] = assay: Antiviral activity against Coxsackievirus B4 infected in human HeLa cells assessed as inhibition of virus-induced cytopathicity after 3 days; type: functional, organism-based; settings: Enterovirus B, 72 h
Summary of the method: (§3)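 Confluent cell monolayers infected with 100 CCID50 virus; after 2 h adsorption at 37 °C, virus removed and serial compound dilutions added (DMSO stocks 10 mg/ml). Incubated 37 °C for 3 days until complete CPE in untreated virus control.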

[8] = test system: Respiratory syncytial virus; assay: Antiviral activity against RSV infected in human HeLa cells assessed as inhibition of virus-induced cytopathicity after 3 days; type: functional, organism-based; settings: 72 h; summary of the method: as §2
[9] = Cytotoxicity against african green monkey Vero cells assessed as minimum cytotoxic concentration required to cause microscopically detectable alteration in normal cell morphology; type: cell-based; settings: chlorocebus sabaeus; summary of the method: as §1
Human respirovirus 3 = assay: Antiviral activity against Parainfluenza virus type 3 infected in african green monkey Vero cells assessed as inhibition of virus-induced cytopathicity after 3 days; type: functional, organism-based; settings: Human respirovirus 3, Vero, 72 h; summary of the method: as §2
[10] = test system: Mammalian orthoreovirus 1; assay: Antiviral activity against Reovirus 1 infected in african green monkey Vero cells assessed as inhibition of virus-induced cytopathicity after 3 days; type: functional, organism-based; settings: Mammalian orthoreovirus 1, Vero, 72 h; summary of the method: as §2
Sindbis virus = assay: Antiviral activity against Sindbis virus infected in african green monkey Vero cells assessed as inhibition of virus-induced cytopathicity after 3 days postinfection; type: functional, organism-based; settings: 72 h; summary of the method: as §2
Coxsackievirus B4 [11] = assay: Antiviral activity against Coxsackievirus B4 infected in african green monkey Vero cells assessed as inhibition of virus-induced cytopathicity after 3 days; type: functional, organism-based; settings: Enterovirus B, 72 h; summary of the method: as §2
Punta Toro virus = assay: Antiviral activity against Punta Toro virus infected in african green monkey Vero cells assessed as inhibition of virus-induced cytopathicity after 3 days; type: functional, organism-based; settings: 72 h; summary of the method: as §3
[12] = Selectivity index, ratio of MCC for human HEL cells to EC50 for sVesicular stomatitis virus; type: toxicity, cell-based; settings: read-out: Selectivity Index
Summary of the method: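 The ratio was MCC/EC50. MCC was the minimum concentration causing microscopically visible change in normal morphology of uninfected HEL, HeLa or Vero cells, scored in parallel with the antiviral test. EC50 came from the CPE assay: 100 CCID50 infection, 2 h adsorption at 37 °C, serial compound dilutions, and 3 days at 37 °C. It was the concentration protecting 50% of cells from virus-induced CPE.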

Structure (SMILES) | MCC [1] | EC50 (Human alphaherpesvirus 2) | EC50 (Vaccinia virus) | EC50 [2] | EC50 (Human alphaherpesvirus 1 [3]) | MCC [4] | EC50 [5] | EC50 (Human alphaherpesvirus 1 [6]) | EC50 (Coxsackievirus B4 [7]) | EC50 [8] | MCC [9] | EC50 (Human respirovirus 3) | EC50 [10] | EC50 (Sindbis virus) | EC50 (Coxsackievirus B4 [11]) | EC50 (Punta Toro virus) | selectivity ratio [12]
Cc1ccc(C2=NN(C3=NC(=O)CS3)C(c3ccc(OCc4ccccc4)cc3)C2)cc1 (stereo not drawn) | 20 µg/mL | > 4 µg/mL | > 4 µg/mL | > 4 µg/mL | > 4 µg/mL | 100 µg/mL | > 20 µg/mL | > 4 µg/mL | > 20 µg/mL | > 20 µg/mL | 100 µg/mL | > 20 µg/mL | > 20 µg/mL | > 20 µg/mL | > 20 µg/mL | > 20 µg/mL | 5
NC(=S)N1N=C(c2ccc(Br)cc2)CC1c1ccc(OCc2ccccc2)cc1 (stereo not drawn) | 100 µg/mL | > 20 µg/mL | > 20 µg/mL | > 20 µg/mL | > 20 µg/mL | 100 µg/mL | > 20 µg/mL | > 20 µg/mL | > 20 µg/mL | > 20 µg/mL | 100 µg/mL | > 20 µg/mL | > 20 µg/mL | > 20 µg/mL | > 20 µg/mL | > 20 µg/mL | –
O=C1CSC(N2N=C(c3ccc(Cl)cc3)CC2c2ccc(OCc3ccccc3)cc2)=N1 (stereo not drawn) | 100 µg/mL | > 20 µg/mL | > 20 µg/mL | > 20 µg/mL | > 20 µg/mL | 100 µg/mL | > 20 µg/mL | > 20 µg/mL | > 20 µg/mL | > 20 µg/mL | 100 µg/mL | > 20 µg/mL | > 20 µg/mL | > 20 µg/mL | > 20 µg/mL | > 20 µg/mL | –
NC(=S)N1N=C(c2ccccc2)CC1c1ccc(OCc2ccccc2)cc1 (stereo not drawn) | 100 µg/mL | > 20 µg/mL | > 20 µg/mL | > 20 µg/mL | > 20 µg/mL | ≥ 20 µg/mL | > 20 µg/mL | > 20 µg/mL | > 20 µg/mL | > 20 µg/mL | 100 µg/mL | > 20 µg/mL | > 20 µg/mL | > 20 µg/mL | > 20 µg/mL | > 20 µg/mL | –
CC(=O)N1N=C(c2ccc(Br)cc2)CC1c1ccc(OCc2ccccc2)cc1 (stereo not drawn) | 100 µg/mL | > 20 µg/mL | > 20 µg/mL | > 20 µg/mL | > 20 µg/mL | 100 µg/mL | > 20 µg/mL | > 20 µg/mL | > 20 µg/mL | > 20 µg/mL | 100 µg/mL | > 20 µg/mL | > 20 µg/mL | > 20 µg/mL | > 20 µg/mL | > 20 µg/mL | –
CC(=O)N1N=C(c2ccccc2)CC1c1ccc(OCc2ccccc2)cc1 (stereo not drawn) | 100 µg/mL | > 20 µg/mL | > 20 µg/mL | > 20 µg/mL | > 20 µg/mL | > 100 µg/mL | > 100 µg/mL | > 20 µg/mL | > 100 µg/mL | > 100 µg/mL | 100 µg/mL | > 20 µg/mL | > 20 µg/mL | > 20 µg/mL | > 20 µg/mL | > 20 µg/mL | –
Cc1ccc(-c2csc(N3N=C(c4ccc(Br)cc4)CC3c3ccc(OCc4ccccc4)cc3)n2)cc1 (stereo not drawn) | 100 µg/mL | > 20 µg/mL | > 20 µg/mL | > 20 µg/mL | > 20 µg/mL | > 100 µg/mL | > 100 µg/mL | > 20 µg/mL | > 100 µg/mL | > 100 µg/mL | 100 µg/mL | > 20 µg/mL | > 20 µg/mL | > 20 µg/mL | > 20 µg/mL | > 20 µg/mL | –
